From ChEMBL document CHEMBL1123026, “Preparation and antiarthritic and analgesic activity of 4,5-diaryl-2-(substituted thio)-1H-imidazoles and their sulfoxides and sulfones” (1985)

How the values were obtained:
Assay type in all cases: functional
Mus musculus [1] = assay: Effective dose determined by mouse phenyl-p-benzoquinone writhing (PQW) assay after peroral administration; details: po
Procedure, shortened: (§1)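 Fasted (17-21 h) female white mice, 5-20 per double-blind test, dosed orally with compound suspended in 1% methylcellulose. 0.20 mL aqueous 0.01% phenyl-p-benzoquinone given i.p. 6 min before a 10-min observation for stretching/writhing. ED50 (dose protecting 50% of mice) calculated by the moving-average method.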

Rattus norvegicus [2] = assay: Effective dose determined against rat adjuvant arthritis after peroral administration; details: po
Procedure, shortened: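 Male Lewis rats (130-150 g) given 0.1 mL Mycobacterium butyricum adjuvant (5 mg/mL in mineral oil) s.c. into the right hind paw; arthritis developed for 2 weeks. Groups of 10 matched for severity were dosed orally by gavage in PVA-acacia vehicle (10 mL/kg) for 7 days. Uninjected left paw volume was measured the day after the last dose. Percent decrease was calculated vs arthritic and nonarthritic controls. ED50 was read from a visually fitted semilog dose-response line.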

Rattus norvegicus [3] = assay: Decrease in paw volume by the effect of compound at a dose of 50 mg/kg
Procedure, shortened: (§2)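 Male Lewis rats (130-150 g) got 0.1 mL adjuvant (heat-killed Mycobacterium butyricum, 5 mg/mL in mineral oil) subplantar in the right hind paw and were left 2 weeks. Groups of 10 matched for severity were dosed orally by gavage (PVA-acacia vehicle, 10 mL/kg) for 7 days. Uninjected left hind paw volume was read the next day. % decrease = (arthritic control − treated)/(arthritic − nonarthritic control) × 100; Student's t-test.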

Rattus norvegicus [4] = assay: Decrease in paw volume was evaluated at dose 25 mg/kg; procedure, shortened: as §2
Rattus norvegicus [5] = assay: Decrease in paw volume was evaluated at dose 9 mg/kg; procedure, shortened: as §2
Rattus norvegicus [6] = assay: Decrease in paw volume by the effect of compound at a dose of 100 mg/kg; procedure, shortened: as §2
Mus musculus [7] = assay: Effective dose by mouse phenyl-p-benzoquinone writhing (PQW)assay after peroral administration; highest dose was tested; details: po; procedure, shortened: as §1
Rattus norvegicus [8] = assay: Decrease in paw volume was evaluated at dose 30 mg/kg; procedure, shortened: as §2

Row | Compound | ED50 (Mus musculus [1]) | ED50 (Rattus norvegicus [2]) | other results
1 | CS(=O)(=O)c1nc(-c2ccc(Cl)cc2)c(-c2ccc(F)cc2)[nH]1 | > 130 mg/kg | – | –
2 | FC(F)C(F)(F)Sc1nc(-c2cccc(Cl)c2)c(-c2cccc(Cl)c2)[nH]1 | > 130 mg/kg | 1.2 mg/kg | –
3 | C[S+]([O-])c1nc(-c2ccc(Cl)c(Cl)c2)c(-c2ccccc2)[nH]1 (stereo not drawn) | > 130 mg/kg | – | Decrease (Rattus norvegicus [3]): 46%
4 | CS(=O)(=O)c1nc(-c2ccc(Cl)cc2)c(-c2ccccc2)[nH]1 | > 130 mg/kg | – | –
5 | FC(F)C(F)(F)Sc1nc(-c2cccc(Cl)c2)c(-c2ccccc2)[nH]1 | > 130 mg/kg | – | –
6 | CSc1ccc(-c2[nH]c(SC(F)(F)C(F)F)nc2-c2ccc(F)cc2)cc1 | > 108 mg/kg | 1.6 mg/kg | –
7 | CS(=O)(=O)c1nc(-c2ccc(Cl)cc2)c(-c2ccc(C(F)(F)F)cc2)[nH]1 | > 135 mg/kg | – | –
8 | O=S(=O)(c1nc(-c2ccccc2)c(-c2ccccc2)[nH]1)C(F)(F)C(F)F | – | 0.095 mg/kg | –
9 | FC(F)Sc1nc(-c2ccccc2)c(-c2ccccc2)[nH]1 | > 130 mg/kg | 27 mg/kg | –
10 | COc1ccc(-c2[nH]c(SC)nc2-c2ccccc2)cc1 | > 130 mg/kg | – | Decrease (Rattus norvegicus [4]): 35%
11 | CS(=O)(=O)c1nc(-c2ccc(F)cc2)c(-c2ccc(C(F)(F)F)cc2)[nH]1 | > 130 mg/kg | – | –
12 | COc1ccc(-c2[nH]c(SC(F)(F)C(F)F)nc2-c2ccccc2)cc1 | > 130 mg/kg | 30 mg/kg | –
13 | CCSc1nc(-c2ccccc2)c(-c2ccccc2)[nH]1 | > 130 mg/kg | 100 mg/kg | –
14 | CSc1nc(-c2ccc(Cl)c(Cl)c2)c(-c2ccccc2)[nH]1 | > 130 mg/kg | – | Decrease (Rattus norvegicus [4]): 62%
15 | CSc1nc(-c2ccc(C(F)(F)F)cc2)c(-c2ccc(C(F)(F)F)cc2)[nH]1 | > 130 mg/kg | – | Decrease (Rattus norvegicus [5]): 29%
16 | [O-][S+](CCC(F)(F)C(F)(F)F)c1nc(-c2ccccc2)c(-c2ccccc2)[nH]1 (stereo not drawn) | > 130 mg/kg | > 75 mg/kg | –
17 | CSCSc1nc(-c2ccccc2)c(-c2ccccc2)[nH]1 | > 130 mg/kg | > 50 mg/kg | –
18 | CSc1nc(-c2ccc(Cl)cc2)c(-c2ccc(Cl)cc2)[nH]1 | > 135 mg/kg | 4 mg/kg | –
19 | COc1ccc(-c2nc(SC)[nH]c2-c2ccc(OC)cc2)cc1 | > 135 mg/kg | 4.5 mg/kg | –
20 | Fc1ccc(-c2[nH]c(SC(F)(F)C(F)F)nc2-c2ccc(Cl)cc2)cc1 | > 130 mg/kg | – | –

Row | Compound | ED50 (Mus musculus [1]) | ED50 (Rattus norvegicus [2]) | other results
21 | FC(F)C(F)(F)Sc1nc(-c2ccc(Cl)cc2)c(-c2ccc(Cl)cc2)[nH]1 | > 135 mg/kg | 0.33 mg/kg | –
22 | CCOc1ccc(-c2[nH]c(S(C)(=O)=O)nc2-c2ccccc2)cc1 | > 130 mg/kg | – | Decrease (Rattus norvegicus [3]): 41%
23 | COc1ccc(-c2nc(SCC(C)=O)[nH]c2-c2ccc(OC)cc2)cc1 | – | 10 mg/kg | –
24 | CSc1nc(-c2ccc(F)cc2)c(-c2ccc(F)cc2)[nH]1 | > 130 mg/kg | 4 mg/kg | –
25 | Fc1ccc(-c2nc(SC(F)(F)C(F)F)[nH]c2-c2ccc(F)cc2)cc1 | > 81 mg/kg | 0.05 mg/kg | –
26 | FC(F)(F)Sc1nc(-c2ccc(Cl)c(Cl)c2)c(-c2ccccc2)[nH]1 | > 130 mg/kg | – | –
27 | CS(=O)(=O)c1nc(-c2ccc(Cl)cc2)c(-c2ccc(Cl)cc2)[nH]1 | 3.7 mg/kg | – | –
28 | Fc1cccc(-c2nc(SC(F)(F)C(F)F)[nH]c2-c2ccccc2)c1 | > 130 mg/kg | 2.5 mg/kg | –
29 | Cc1ccc(-c2[nH]c(S(C)(=O)=O)nc2-c2ccccc2)cc1 | > 130 mg/kg | – | Decrease (Rattus norvegicus [6]): 45%
30 | O=S(=O)(CCC(F)(F)F)c1nc(-c2ccccc2)c(-c2ccccc2)[nH]1 | > 135 mg/kg | > 75 mg/kg | –
31 | COc1ccc(-c2nc(SCC(F)(F)F)[nH]c2-c2ccc(OC)cc2)cc1 | > 135 mg/kg | 35 mg/kg | –
32 | COc1ccc(-c2nc(SC[S+](C)[O-])[nH]c2-c2ccc(OC)cc2)cc1 (stereo not drawn) | – | 52 mg/kg | –
33 | CSc1nc(-c2cccc(F)c2)c(-c2ccccc2)[nH]1 | > 130 mg/kg | 75 mg/kg | –
34 | CS(=O)(=O)c1nc(-c2ccc(C(F)(F)F)cc2)c(-c2ccccc2)[nH]1 | > 130 mg/kg | – | Decrease (Rattus norvegicus [3]): 32%
35 | CSc1nc(-c2ccc(Cl)cc2)c(-c2ccc(F)cc2)[nH]1 | > 130 mg/kg | – | –
36 | FC(F)C(F)(F)Sc1nc(-c2ccccc2)c(-c2ccccc2)[nH]1 | – | 1.2 mg/kg | ED50 (Mus musculus [7]): 81 mg/kg
37 | COc1ccc(-c2nc(SCSC)[nH]c2-c2ccc(OC)cc2)cc1 | > 130 mg/kg | – | Decrease (Rattus norvegicus [8]): 46%
38 | FCC(F)(F)Sc1nc(-c2ccccc2)c(-c2ccccc2)[nH]1 | > 135 mg/kg | 2 mg/kg | –
39 | CCCS(=O)(=O)c1nc(-c2ccccc2)c(-c2ccccc2)[nH]1 | > 130 mg/kg | – | Decrease (Rattus norvegicus [6]): 26%
40 | CS(=O)(=O)c1nc(-c2ccc(Cl)c(Cl)c2)c(-c2ccccc2)[nH]1 | > 130 mg/kg | – | Decrease (Rattus norvegicus [3]): 59%
